# Source: PubChem
# 5HT1a ag: human 5-HT1a receptor agonists, primary screen, cell-based, CHO, Ga15 NFAT-bla reporter. AID 567, 2006. 5-hydroxytryptamine receptor 1A (Homo sapiens), P08908. CHO 5-HT1a Ga15 NFAT-bla reporter, FRET ratio; 0% basal, 100% maximal reference agonist. activation, % at 10 µM. 0.56% of 65,000 active;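 active means activation above the screen-wide mean activation plus 3 SD, cut at about 19% in these data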;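 further: 0% = DMSO wells and 100% = 5-CT at EC100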
# Target sequence (P08908 whole entry, looked up): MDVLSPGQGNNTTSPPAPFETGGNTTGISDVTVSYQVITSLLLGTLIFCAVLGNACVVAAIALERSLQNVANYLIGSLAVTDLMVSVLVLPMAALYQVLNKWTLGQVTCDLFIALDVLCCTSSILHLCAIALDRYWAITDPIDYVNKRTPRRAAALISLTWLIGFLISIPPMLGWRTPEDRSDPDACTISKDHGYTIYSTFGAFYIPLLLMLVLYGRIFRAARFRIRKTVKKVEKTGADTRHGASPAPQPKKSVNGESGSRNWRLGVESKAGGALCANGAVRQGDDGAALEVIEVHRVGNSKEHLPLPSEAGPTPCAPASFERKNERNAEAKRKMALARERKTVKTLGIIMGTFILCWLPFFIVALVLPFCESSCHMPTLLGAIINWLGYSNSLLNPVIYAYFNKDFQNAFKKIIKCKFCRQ
# 5-HT1A blocker: human 5-HT1a receptor antagonists, primary screen, cell-based, CHO, Ga15 NFAT-bla reporter. CHO 5-HT1a Ga15 NFAT-bla reporter, antagonist mode. inhibition, % at 10 µM. 0.68% of 62,000 active. AID 612, 2007;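 active means inhibition above the mean of all tested compounds plus 3 SD, cut at about 43% in these data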;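 further: receptor stimulated by 5-CT agonist at 100 nM near EC80; beta-lactamase reporter measured by ratiometric fluorescence of a cleavable substrate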
# 5HT1E antag: 5-HT1E receptor antagonists, primary screen, cell-based, HTS; 5-hydroxytryptamine receptor 1E (Homo sapiens), P28566; CHO 5-HT1E Ga15 NFAT-bla reporter, FRET, antagonist; inhibition, % at 6 µM; 0.99% of 65,000 active; AID 571, 2007;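 active means inhibition above a set limit, the mean inhibition across every tested compound plus 3 SD, cut at about 29% in these data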;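 further: signal is the 460 over 535 nm emission ratio of beta-lactamase substrate; 0% = agonist plus DMSO wells and 100% = wells without agonist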
# S1P1 ag-PAM: S1P1 agonists and agonism potentiators, primary screen, cell-based, primary and confirmation screens, CRE-bla reporter; Sphingosine 1-phosphate receptor 1 (Homo sapiens), P21453; S1P1 CRE-bla cells, forskolin, beta-lactamase FRET, potentiator mode; S1P1 agonist co-added at EC20, 2 nM; 100% = saturating reference agonist, 0% = basal; activation, % at 9.5 µM; 0.57% of 56,000 active; AID 449, 2006;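 active means activation above a cutoff set at the mean activation of all tested compounds plus 3 SD, cut at about 54% in these data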;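 further: forskolin at 4 µM as EC80 and the EC20 agonist is SEW2871; 100% = SEW2871 at its EC100 plus forskolin at EC80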
# 5HT1E ag: 5-HT1E receptor agonists, primary screen, cell-based, HTS; activation, % at 6 µM; 5-hydroxytryptamine receptor 1E (Homo sapiens), P28566; CHO 5-HT1E Ga15 NFAT-bla reporter, FRET; 0% DMSO wells, 100% control agonist wells; 0.69% of 65,000 active;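 active means activation above a set limit, the screen-wide mean activation plus 3 SD, cut at about 8.5% in these data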;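 further: 100% = positive control agonist at 1 µM giving full maximal response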
# S1P3 ag: human S1P3 receptor agonists, primary screen, cell-based, primary and confirmation, NFAT-BLA reporter; Sphingosine 1-phosphate receptor 3 (Homo sapiens), Q99500; S1P3 NFAT-BLA reporter cells, agonism, FRET ratio; relative to 1 µM S1P, basal subtracted; activation, % at 4.5 µM; 0.1% of 60,000 active; AID 373, 2006;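 active means activation above the screen-wide mean plus 3 SD, cut at about 4.5% in these data, passing the limit was not always enough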
#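 material = human S1P3 NFAT-BLA reporter CHO cells | schedule = 4 h compound at 37 °C, 2 h substrate at RT | measured by = fluorescent BLA substrate, ex 405 nm, em 460/535 nm ratio | controls = 1 µM S1P reference | replication = primary once, confirmation triplicate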
# * hit, by the source's call; / = no result shown. Most compounds without a hit are left out; they make up all but 3% or so of the library.
SMILES,5HT1a ag,5-HT1A blocker,5HT1E antag,S1P1 ag-PAM,5HT1E ag,S1P3 ag
N#Cc1c(-c2ccco2)cc(-c2cccnc2)nc1N,0,0,38*,-74,0,1
NC(=O)CN1CCN(c2ccccc2F)CC1,-3,-3,7,-28,0,-1
O=S(=O)(c1ccc2oc3ccc(S(=O)(=O)N4CCCC4)cc3c2c1)N1CCCC1,-2,-6,-6,-5,0,0
CC1CN(C2CCN(S(=O)(=O)c3ccccc3)CC2)CC(C)O1 (centres undefined),-1,/,52*,11,-1,-4
Cc1ccc(-c2nnn(CC(=O)N(c3cccc(F)c3)C(C(=O)NC3CCCC3)c3ccco3)n2)o1 (centres undefined),-1,27,32*,-8,1,0
CC(C(=O)Nc1cccnc1)N1C(=O)C2C3C=CC(C3)C2C1=O (centres undefined),-4,1,-6,-13,0,0
O=C(CCCCCN1C(=O)c2ccccc2C1=O)NCc1ccccn1,-3,-14,-12,-19,0,0
Cc1cc2oc(C(=O)N(Cc3ccco3)C3CCS(=O)(=O)C3)cc(=O)c2cc1Cl (centres undefined),3,-6,0,-19,0,0
COc1cccc(-n2c(SCC(=O)Nc3cc(C)on3)nc3c([nH]c4ccccc43)c2=O)c1,0,28,32*,-59,0,0
Cc1ccc(-c2nnc3n2N=C(c2ccccc2Br)CS3)cc1,-1,14,32*,29,0,-1
COc1nc(OC)nc(N2CCC(C(=O)Nc3cccc4ccccc34)CC2)n1,-4,10,8,-16,0,-1
CCCCc1nnc(SCCSc2nnc(CCCC)n2N)n1N,-2,-15,-1,-26,0,-1
CCOC(=O)CNC(=O)Cn1cnc2sc(C)c(S(=O)(=O)N3CCC(C)CC3)c2c1=O,60*,-11,-3,/,1,/
COc1cc(C(=O)N2CCN(c3cc(Cl)ccc3Cl)CC2)cc(OC)c1OC,0,22,64*,0,0,-1
CC(C)(C)NCC(O)COc1ccccc1C(C)(C)C (centres undefined),-2,80*,5,17,0,0
O=C(Cn1nc(C(F)(F)F)c2c1CCCC2)Nc1ccc2c(c1)OCO2,-4,14,2,34,0,-1
Cc1ccc2[nH]c3c(N4CCN(Cc5ccccc5)CC4)ncnc3c2c1,2,/,21,33,0,-2
Cc1ccc(NC(=O)CC2Nc3ccccc3NC2=O)cc1Cl (centres undefined),34*,-15,11,-82,14*,5.9*
CCC(c1nnnn1Cc1ccc2c(c1)OCO2)N1CCN(c2ccccc2)CC1 (centres undefined),0,39,14,8,-2,0
CCc1cc2c3c(c(=O)oc2cc1O)CCCC3,2,6,-3,-11,0,1
Cn1cc(C(=O)NCCc2ccccc2)c(=O)c2cc(S(=O)(=O)N3CCOCC3)ccc21,-2,-3,5,0,77*,0
COc1ccc(-c2csc(N(CC3CCCO3)C(=O)c3cccs3)n2)cc1 (centres undefined),1,15,5,-4,1,-2
CCOc1ccc(N2CC(C(=O)Oc3ccccc3)CC2=O)cc1 (centres undefined),-3,4,17,13,-1,0
COc1ccccc1N1CCN(C(=O)C2CC=CCC2C(=O)O)CC1 (centres undefined),7,27,-2,-9,49*,-1
N#Cc1ccc(CSc2nnc(NC(=O)CN3C(=O)C4CC=CCC4C3=O)s2)cc1 (centres undefined),0,13,-2,-11,0,0
SMILES,5HT1a ag,5-HT1A blocker,5HT1E antag,S1P1 ag-PAM,5HT1E ag,S1P3 ag
O=C(CCSc1nnc2scc(-c3ccccc3)n12)NCc1ccc2c(c1)OCO2,1,3,18,-38,-1,0
COCC(C)NC(=O)CCS(=O)(=O)c1nc(-c2ccc(OC)cc2)cc(C(F)(F)F)n1 (centres undefined),4,39,8,16,0,-1
O=C(Cc1cccs1)N(Cc1ccco1)C1(C(=O)NC2CCCC2)CCCCC1,-3,63*,1,/,0,/
C=CCn1c(SCCC(=O)O)nc2c1c(=O)n(C)c(=O)n2C,-2,9,2,6,-1,0
CCN1CCCC1CNC(=O)c1ccc(CS(=O)(=O)c2ccccc2C)o1 (centres undefined),-2,5,8,18,0,-1
COc1ccc(Cn2nnnc2C(c2cccs2)N2CCN(c3ccccc3)CC2)cc1 (centres undefined),-1,44*,7,18,0,-2
Cc1c(NC(=O)c2cc(-c3cccs3)on2)c(=O)n(-c2ccccc2)n1C,-1,-6,-4,-19,0,-1
COc1ccccc1N1CCN(C(c2ccc(F)cc2)c2nnnn2C(C)C)CC1 (centres undefined),-3,43*,7,-14,1,-1
CCn1c(SCC(=O)c2cc(C)n(-c3ccc(C(=O)OC)cc3)c2C)nnc1-c1cccnc1,2,-4,-7,-8,1,0
CCCCNC(=O)c1ccccc1C(=O)NCCCC,0,-5,3,/,-1,0
O=C(Nc1ccccc1NC(=O)NC1CCCCC1)NC1CCCCC1,-5,7,56*,/,1,0
COC(=O)c1ccccc1NC(=O)c1noc2c1CC(C(C)(C)C)CC2 (centres undefined),-2,-9,-7,-1,0,0
C=CCOc1cccc(C2C(C(=O)c3ccco3)=C(O)C(=O)N2CCN(CC)CC)c1 (centres undefined),20*,0,-6,-11,0,0
CC1=CC(C)(C)Nc2ccc(OC(=O)c3ccco3)cc21,25*,41,51*,55,2,-2
COc1cc(OC)c(OC)cc1CN1CCN(c2ccccc2OC)CC1,-1,46*,19,/,23*,-1
CCCn1c2ccccc2c2nnc(SCC(=O)OC)nc21,2,22,30*,-1,-2,-1
COc1ccccc1NC(=O)CN(c1ccc(C)cc1)S(=O)(=O)c1c(C)n[nH]c1C,-2,63*,14,18,-1,0
CCN(CC)C(=O)CSc1ccccc1N,20*,-5,-8,/,-1,-1
